Results taken from ChEMBL document CHEMBL3259528, “Exploring 5-nitrofuran derivatives against nosocomial pathogens: synthesis, antimicrobial activity and chemometric analysis” (2014).
Values after ≈ are worked out from the molar mass of the structure shown. One block for each compound: values may come before it. Active and inactive are the calls of the source. The rule behind the calls is not given here.

Tests used:
Enterococcus faecalis [1] = experiment: Antimicrobial activity against Enterococcus faecalis ATCC 29212 after 24 to 48 hrs by two-fold broth microdilution method; format: functional
Serratia marcescens [2] = experiment: Antimicrobial activity against Serratia marcescens ATCC 14576 after 24 to 48 hrs by two-fold broth microdilution method; format: functional
Escherichia coli [3] = experiment: Antimicrobial activity against Escherichia coli ATCC 25922 after 24 to 48 hrs by two-fold broth microdilution method; format: functional
Enterobacter cloacae [4] = experiment: Antimicrobial activity against Enterobacter cloacae ATCC 23355 after 24 to 48 hrs by two-fold broth microdilution method; format: functional
Klebsiella pneumoniae [5] = experiment: Antimicrobial activity against Klebsiella pneumoniae ATCC 700603 after 24 to 48 hrs by two-fold broth microdilution method; format: functional
Method in brief: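 Two-fold serial dilutions in cation-adjusted Mueller–Hinton broth per CLSI M100-S2. Stocks in DMSO/CAMH 1:10 v/v. Range 2.0–128 µM. Inoculum set to 0.5 McFarland, then diluted in saline and CAMH. Incubated at 35 °C for 18 h. MIC is the lowest concentration with no visible growth. Plates also read at 24 and 48 h as sterility control. Triplicate.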

Staphylococcus aureus [6] = experiment: Antimicrobial activity against Staphylococcus aureus ATCC 29213 after 24 to 48 hrs by two-fold broth microdilution method; format: functional
Staphylococcus aureus [7] = experiment: Antimicrobial activity against multidrug-resistant Staphylococcus aureus VISA3 […] by two-fold broth microdilution method; format: functional
Staphylococcus aureus [8] = experiment: Antimicrobial activity against Staphylococcus aureus ATCC 29213 after 18 hrs by modified broth microdilution method; format: functional
Method in brief: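 PGI90, the concentration giving 90% growth inhibition, fitted with an exponential growth curve from at least seven concentrations of the MIC assay. Inhibition % = [(Ac − Ap)/Ac] × 100 from A620 of drug-free control versus drug-treated culture. Checked by a modified broth microdilution (Phase 2).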

Candida albicans [9] = experiment: Antimicrobial activity against Candida albicans ATCC 537Y at 64 uM after 48 hrs by two-fold broth microdilution method; format: functional, organism-based
Method in brief: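 Single top concentration of the antifungal microdilution: RPMI 1640, inoculum 0.5 McFarland diluted in saline/RPMI, 35 °C for 48 h. Activity is judged at the highest tested level, 64 µM. Run in triplicate.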

Klebsiella pneumoniae [10] = experiment: Antimicrobial activity against Klebsiella pneumoniae ATCC 700603 at 128 uM after 24 to 48 hrs by two-fold broth microdilution method; format: functional, organism-based
Method in brief: (§1)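 Antibacterial microdilution in CAMH, inoculum 0.5 McFarland diluted in saline/CAMH, 35 °C for 18 h, with further reads at 24 and 48 h. Activity is scored at the maximum tested concentration, 128 µM. Triplicate.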

Enterobacter cloacae [11] = experiment: Antimicrobial activity against Enterobacter cloacae ATCC 23355 at 128 uM after 24 to 48 hrs by two-fold broth microdilution method; format: functional, organism-based; method in brief: as §1
Enterococcus faecalis [12] = experiment: Antimicrobial activity against Enterococcus faecalis ATCC 29212 at 128 uM after 24 to 48 hrs by two-fold broth microdilution method; format: functional, organism-based; method in brief: as §1
Escherichia coli [13] = experiment: Antimicrobial activity against Escherichia coli ATCC 25922 at 128 uM after 24 to 48 hrs by two-fold broth microdilution method; format: functional, organism-based; method in brief: as §1
Serratia marcescens [14] = experiment: Antimicrobial activity against Serratia marcescens ATCC 14576 at 128 uM after 24 to 48 hrs by two-fold broth microdilution method; format: functional, organism-based; method in brief: as §1
Candida albicans [15] = experiment: Antimicrobial activity against Candida albicans ATCC 537Y after 48 hrs by two-fold broth microdilution method; format: functional
Method in brief: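 Two-fold serial dilutions in RPMI 1640 per CLSI M27-A2. Stocks in DMSO/RPMI 1:20 v/v. Test range 1.0–64 µM. Inoculum set to 0.5 McFarland, then diluted in saline and RPMI 1640. Plates held at 35 °C for 48 h. MIC is the lowest concentration giving prominent growth reduction. Run in triplicate.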

Staphylococcus aureus [16] = experiment: Antimicrobial activity against Staphylococcus aureus ATCC 29213 at 128 uM after 24 to 48 hrs by two-fold broth microdilution method; format: functional, organism-based; method in brief: as §1

MIC (Enterococcus faecalis [1]): < 20 µM
MIC (Serratia marcescens [2]): < 20 µM
MIC (Escherichia coli [3]): < 20 µM
MIC (Enterobacter cloacae [4]): < 20 µM
MIC (Klebsiella pneumoniae [5]): < 20 µM
MIC (Staphylococcus aureus [6]): < 20 µM
Structure (SMILES): C[C@H]1COc2c(N3CCN(C)CC3)c(F)cc3c(=O)c(C(=O)O)cn1c23 [LEVOFLOXACIN]

Structure (SMILES): O=C(N/N=C/c1ccc([N+](=O)[O-])o1)c1ccc(I)cc1
MIC (Staphylococcus aureus [7]): 2 µM (≈ 0.77 µg/mL)
log(1/MIC>90) (Staphylococcus aureus [8]): 5.56
Activity (Candida albicans [9]): inactive
Activity (Klebsiella pneumoniae [10]): inactive
Activity (Enterobacter cloacae [11]): inactive
Activity (Enterococcus faecalis [12]): inactive
Activity (Escherichia coli [13]): inactive
Activity (Serratia marcescens [14]): inactive
MIC (Staphylococcus aureus [6]): 2 µM (≈ 0.77 µg/mL)
MIC90 (Staphylococcus aureus [6]): 2.78 µM (≈ 1.07 µg/mL)

Structure (SMILES): CCCOc1ccc(C(=O)N/N=C/c2ccc([N+](=O)[O-])o2)cc1
MIC (Enterococcus faecalis [1]): 64 µM (≈ 20.3 µg/mL)
MIC90 (Enterococcus faecalis [1]): 73.5 µM (≈ 23.3 µg/mL)
MIC (Staphylococcus aureus [7]): 4 µM (≈ 1.27 µg/mL)
log(1/MIC>90) (Staphylococcus aureus [8]): 5.61
MIC (Serratia marcescens [2]): 64 µM (≈ 20.3 µg/mL)
MIC90 (Serratia marcescens [2]): 66.7 µM (≈ 21.2 µg/mL)
MIC (Escherichia coli [3]): 64 µM (≈ 20.3 µg/mL)
MIC90 (Escherichia coli [3]): 65.8 µM (≈ 20.9 µg/mL)
MIC (Candida albicans [15]): 32 µM (≈ 10.2 µg/mL)
MIC90 (Candida albicans [15]): 40.8 µM (≈ 12.9 µg/mL)
MIC90 (Enterobacter cloacae [4]): 69.8 µM (≈ 22.2 µg/mL)
MIC (Klebsiella pneumoniae [5]): 64 µM (≈ 20.3 µg/mL)
MIC90 (Klebsiella pneumoniae [5]): 71.5 µM (≈ 22.7 µg/mL)
MIC (Staphylococcus aureus [6]): 2 µM (≈ 0.635 µg/mL)
MIC90 (Staphylococcus aureus [6]): 2.47 µM (≈ 0.784 µg/mL)

Structure (SMILES): CCCOc1ccc(C2=NN(C(C)=O)C(c3ccc([N+](=O)[O-])o3)O2)cc1 (stereo not given)
Activity (Candida albicans [9]): inactive
Activity (Staphylococcus aureus [16]): inactive
Activity (Klebsiella pneumoniae [10]): inactive
Activity (Enterobacter cloacae [11]): inactive
Activity (Enterococcus faecalis [12]): inactive
Activity (Escherichia coli [13]): inactive
Activity (Serratia marcescens [14]): inactive

Structure (SMILES): CC(=O)N1N=C(c2ccc(C(C)(C)C)cc2)OC1c1ccc([N+](=O)[O-])o1 (stereo not given)
Activity (Candida albicans [9]): inactive
Activity (Staphylococcus aureus [16]): inactive
Activity (Klebsiella pneumoniae [10]): inactive
Activity (Enterobacter cloacae [11]): inactive
Activity (Enterococcus faecalis [12]): inactive
Activity (Escherichia coli [13]): inactive
Activity (Serratia marcescens [14]): inactive

Structure (SMILES): CCCc1ccc(C(=O)N/N=C/c2ccc([N+](=O)[O-])o2)cc1
MIC (Enterococcus faecalis [1]): 64 µM (≈ 19.3 µg/mL)
MIC90 (Enterococcus faecalis [1]): 73.2 µM (≈ 22.1 µg/mL)
MIC (Staphylococcus aureus [7]): 2 µM (≈ 0.603 µg/mL)
log(1/MIC>90) (Staphylococcus aureus [8]): 5.59
MIC (Serratia marcescens [2]): 64 µM (≈ 19.3 µg/mL)
MIC90 (Serratia marcescens [2]): 66.3 µM (≈ 20 µg/mL)
MIC (Escherichia coli [3]): 64 µM (≈ 19.3 µg/mL)
MIC90 (Escherichia coli [3]): 69.8 µM (≈ 21 µg/mL)
MIC (Candida albicans [15]): 32 µM (≈ 9.64 µg/mL)
MIC90 (Candida albicans [15]): 42.1 µM (≈ 12.7 µg/mL)
MIC90 (Enterobacter cloacae [4]): 69.8 µM (≈ 21 µg/mL)
MIC (Klebsiella pneumoniae [5]): 64 µM (≈ 19.3 µg/mL)
MIC90 (Klebsiella pneumoniae [5]): 74.8 µM (≈ 22.5 µg/mL)
MIC (Staphylococcus aureus [6]): 2 µM (≈ 0.603 µg/mL)
MIC90 (Staphylococcus aureus [6]): 2.56 µM (≈ 0.771 µg/mL)
